These results are taken from PubChem BioAssay.

Assay [1] in a line: Her2 expression decrease, cell viability multiplex – SKBR3 breast tumor cells, AlphaScreen, ATP viability, primary screen (AID 461).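 On Her2 level: lower value means less Her2 protein in the cells.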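 On viability: percent of carrier control wells set as 100% viability.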 The following applies: SKBR3 Her2 protein level, 18-24 h, measured here: SKBR3 viability, ATP luminescence, at 10 µM. On the technique in general: Alpha assays give light when donor and acceptor beads are brought close together.
Assay [2] concerns the target Receptor tyrosine-protein kinase erbB-2 (Homo sapiens) (UniProt P04626). Described as above. The following applies: 18-24 h, at 10 µM, stronger effect = lower value.
Assay [3] is described as follows: reduced viability of SK-BR-3 breast cancer cells – cell-based, 24 h, human, pilot screen (AID 572;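 active means viability at or below 10% of carrier control in both of two separate runs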;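 further: compound exposure lasted between 18 and 24 h rather than exactly 24 h; 100% = carrier-treated control wells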). The following applies: SK-BR-3 viability, CellTiter-Glo luminescence, at 10 µM, stronger effect = lower value.
A short description of assay [4]: HUVEC growth inhibition – cell-based, human, primary screen (AID 575;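 active means viability at or below 30% in both replicate assays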;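 further: 100% = median of untreated cell wells with 0.1% DMSO on each plate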). The following applies: HUVEC proliferation, CellTiter-Glo luminescence, 72 h; at 10 µM; stronger effect = lower value. An outline of the steps: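 material = primary HUVEC, no more than 12 passages | input = 1250 cells per well | controls = vehicle and MePR control wells | measured by = CTG luminescence | times = 72 h compound incubation | format = collagen-coated 384-well format | read-out = % viability vs DMSO wells | doses = single 10 µM dose, 0.1% DMSO, from 5x medium stock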

A short description of assay [5]: H69AR cell proliferation blockers – human, duplicate replicates, primary screen (AID 580;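 active means viability at or under a set limit in both replicates, limit being median viability minus 3 SD, cut at about 48% in these data, passing the limit was not always enough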;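 further: 100% = mean luminescence of untreated wells and 0% = no signal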). The following applies: H69AR lung tumor cells viability, ATP luminescence, 72 h; at 10 µM; stronger effect = lower value.
A short description of assay [6]: MRP1 drug-resistance reversers in H69AR cells – cell-based, doxorubicin co-treatment, pilot screen (AID 601;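 active means viability loss from added drug above about 55%, and viability with drug at most 40%, in both replicates, limit read from the data, passing the limit was not always enough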). The following applies: CellTiter-Glo, 72 h, at 10 µM; for differential viability (reversal): stronger effect = higher value. On the technique in general: In ATP-based viability assays light output follows the ATP content of the culture.
Assay [7] is described as follows: yeast transport mutant growth inhibition pilot in 384-well plates, post-Golgi transport modulator project (AID 636; in the data active means inhibition above about 31%). The following applies: absorbance 615 nm, about 18 h, stronger effect = higher value.
Assay [8] is described as follows: growth suppression of yeast trafficking mutant, preliminary HTS, modulators of trafficking downstream of Golgi apparatus project, 1536-format plate, OD 615 nm (AID 637; in the data active means inhibition above about 30%). The following applies: yeast transport mutant growth, absorbance 615 nm, 18 h; stronger effect = higher value.
The mark [9] stands for this setting: H69AR cells + 2 uM doxorubicin, measured here: viability with 2 uM doxorubicin, stronger effect = lower value.
Where [10] appears, read: H69AR cells, compound alone cytotoxicity.

The source made the active and inactive calls.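 How the source made its calls, unless noted: active means Her2 level under about 52% in both replicate screens, with viability over 70% of control (limit read from the data); inconclusive means Her2 under the limit in one screen only, or viability under 70%; inactive means Her2 level above the set limit.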

Receptor tyrosine-protein kinase erbB-2 (Homo sapiens), sequence (P04626 whole entry, looked up): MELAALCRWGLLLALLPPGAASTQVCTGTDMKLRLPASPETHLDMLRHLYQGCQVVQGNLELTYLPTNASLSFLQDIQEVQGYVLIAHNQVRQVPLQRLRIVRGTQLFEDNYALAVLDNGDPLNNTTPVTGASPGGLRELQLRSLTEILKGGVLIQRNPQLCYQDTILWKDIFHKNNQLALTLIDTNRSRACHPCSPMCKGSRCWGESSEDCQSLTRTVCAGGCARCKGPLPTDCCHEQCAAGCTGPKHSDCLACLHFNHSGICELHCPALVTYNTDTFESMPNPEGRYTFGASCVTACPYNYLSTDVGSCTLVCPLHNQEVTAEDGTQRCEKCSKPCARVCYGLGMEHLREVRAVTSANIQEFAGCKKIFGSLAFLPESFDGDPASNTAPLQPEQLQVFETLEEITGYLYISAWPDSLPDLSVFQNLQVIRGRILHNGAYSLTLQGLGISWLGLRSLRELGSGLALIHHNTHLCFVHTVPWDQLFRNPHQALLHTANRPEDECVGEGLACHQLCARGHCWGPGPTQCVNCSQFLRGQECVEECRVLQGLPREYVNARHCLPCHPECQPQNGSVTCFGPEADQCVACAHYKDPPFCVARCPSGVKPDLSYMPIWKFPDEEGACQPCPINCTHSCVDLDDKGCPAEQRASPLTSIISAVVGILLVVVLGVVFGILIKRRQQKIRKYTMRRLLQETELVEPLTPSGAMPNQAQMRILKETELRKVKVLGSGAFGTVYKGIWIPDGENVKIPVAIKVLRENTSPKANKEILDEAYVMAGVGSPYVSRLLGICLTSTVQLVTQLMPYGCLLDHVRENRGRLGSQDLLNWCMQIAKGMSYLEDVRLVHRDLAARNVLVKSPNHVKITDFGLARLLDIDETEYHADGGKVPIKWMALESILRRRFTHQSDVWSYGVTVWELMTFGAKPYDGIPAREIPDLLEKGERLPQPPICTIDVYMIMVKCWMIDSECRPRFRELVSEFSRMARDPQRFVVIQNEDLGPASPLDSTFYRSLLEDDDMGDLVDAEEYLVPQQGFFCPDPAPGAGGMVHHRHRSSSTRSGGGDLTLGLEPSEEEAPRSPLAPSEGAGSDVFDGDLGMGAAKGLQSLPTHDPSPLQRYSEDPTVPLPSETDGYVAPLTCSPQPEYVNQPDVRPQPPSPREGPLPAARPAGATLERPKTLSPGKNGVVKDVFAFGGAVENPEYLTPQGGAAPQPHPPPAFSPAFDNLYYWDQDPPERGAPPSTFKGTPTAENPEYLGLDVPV

Regarding `Cc1ccc(-n2nnnc2SCC(=O)N2CCN(C(=O)c3ccco3)CC2)c(C)c1`, the viability (as a rule, a read-out of living cells in per cent, often relative to untreated cells) in assay [1] was 119%; in assay [3], 119% (inactive); in assay [4], 86% (inactive); in assay [5] it was 95.5% (inactive); in assay [6] (setting [9]), 94.8%; in assay [6] (setting [10]), 95.5%. For the same compound, in assay [2], the Her2 level is 84.5% (inactive). Further, the differential viability (reversal) in assay [6] (H69AR cells + 2 uM doxorubicin) was 0.745% (inactive). The results for the inhibition in assay [7] and in assay [8] were -7.76% (inactive) and -2.18% (inactive), respectively.
Take `O=C(CSc1nnc(CNC(=O)c2c(F)cccc2Cl)o1)c1ccccc1`: the viability is 94.5% in assay [1]; 94.5% (inactive) in assay [3]; 112% (inactive) in assay [4]; 92.1% (inactive) in assay [5]; 93.7% in assay [6] (setting [9]); 92.1% in assay [6] (setting [10]). Further, the Her2 level in assay [2] is 107% (inactive). The differential viability (reversal) in assay [6] (H69AR cells + 2 uM doxorubicin) is -1.57% (inactive). In addition, the inhibition (usually the change of the read-out against control, counted positive when it falls) in assay [7] is 0.38% (inactive); in assay [8], -0.67% (inactive).
As to `CCCc1ccc(S(=O)(=O)NCCc2ccncc2)cc1`, the viability was 96% in assay [1]; 96% (inactive) in assay [3]; 85.4% (inactive) in assay [4]; 106% (inactive) in assay [5]; 89.6% in assay [6] (setting [9]); 106% in assay [6] (setting [10]). Besides, in assay [2], the Her2 level is 91.5% (inactive). In assay [6] (H69AR cells + 2 uM doxorubicin), the differential viability (reversal) is 16.6% (inactive). For the same compound, the inhibition in assay [7] was -4.19% (inactive); in assay [8] it was -1.27% (inactive).
As for `CC(C)CSc1nc2ccccc2n1CC(N)=O`, the viability is 89.5% in assay [1]; 89.5% (inactive) in assay [3]; 87.6% (inactive) in assay [4]; 93.4% (inactive) in assay [5]; 93.2% in assay [6] (setting [9]); 93.4% in assay [6] (setting [10]). In addition, in assay [2], the Her2 level is 96% (inactive). The differential viability (reversal) in assay [6] (H69AR cells + 2 uM doxorubicin) is 0.185% (inactive). Moreover, the inhibition in assay [7] is -0.38% (inactive); in assay [8] it was 0.67% (inactive).
Regarding `O=C(COc1cccc(Oc2ccccc2)c1)Nc1ncccn1`, the viability in assay [1] was 99.5%; in assay [3], 99.5% (inactive); in assay [4], 110% (inactive); in assay [5] it was 94.3% (inactive); in assay [6] (setting [9]) it was 87.5%; in assay [6] (setting [10]), 94.3%. Further, in assay [2], the Her2 level was 106% (inactive). The differential viability (reversal) in assay [6] (H69AR cells + 2 uM doxorubicin) is 6.76% (inactive). In addition, the inhibition in assay [7] is -3.9% (inactive); in assay [8], -3.81% (inactive).
`CC1=CCC(C(C)(C)NC(=O)c2ccccc2)C/C1=N\O` (stereo not given): the viability was 104% in assay [1]; 104% (inactive) in assay [3]; 112% (inactive) in assay [4]; 106% (inactive) in assay [5]; 88.6% in assay [6] (setting [9]); 106% in assay [6] (setting [10]). The Her2 level in assay [2] is 98.5% (inactive). For the same compound, the differential viability (reversal) in assay [6] (H69AR cells + 2 uM doxorubicin) is 17.3% (inactive). For the same compound, the figures for the inhibition in assay [7] and in assay [8] were -0.81% (inactive) and 4.44% (inactive), respectively.
Regarding `COc1ccc(C2c3c(-c4ccccc4O)n[nH]c3C(=O)N2CCc2ccc(OC)c(OC)c2)cc1` (stereo not given), the viability was 112% in assay [1]; 112% (inactive) in assay [3]; 60.3% (inactive) in assay [4]; 68.5% (inactive) in assay [5]; 10.6% in assay [6] (setting [9]); 68.5% in assay [6] (setting [10]). Also, the Her2 level in assay [2] is 95.5% (inactive). Moreover, the differential viability (reversal) in assay [6] (H69AR cells + 2 uM doxorubicin) is 57.9% (active). Moreover, the inhibition in assay [7] was -2.89% (inactive); in assay [8], 6.94% (inactive).
For `CCOC(=O)c1cc(C)n(CCCN2CCOCC2)c1C`, the viability in assay [1] was 90.5%; in assay [3], 90.5% (inactive); in assay [4], 92.4% (inactive); in assay [5], 91.1% (inactive); in assay [6] (setting [9]), 95.2%; in assay [6] (setting [10]), 91.1%. Besides, the Her2 level in assay [2] was 85% (inactive). In assay [6] (H69AR cells + 2 uM doxorubicin), the differential viability (reversal) was -4.19% (inactive). Moreover, the inhibition was -0.66% (inactive) in assay [7] and 1.11% (inactive) in assay [8].
Regarding `CCC(C)(C(=O)NC1CCCCC1)N(Cc1ccco1)C(=O)c1ccc2c(c1)OCO2` (stereo not given), the viability is 92.5% in assay [1]; 92.5% (inactive) in assay [3]; 82.3% (inactive) in assay [4]; 83.4% (inactive) in assay [5]; 80.3% in assay [6] (setting [9]); 83.4% in assay [6] (setting [10]). The Her2 level in assay [2] was 89% (inactive). Moreover, the differential viability (reversal) in assay [6] (H69AR cells + 2 uM doxorubicin) was 3.06% (inactive). The results for the inhibition in assay [7] and in assay [8] were -1.82% (inactive) and -7.05% (inactive), respectively.
As to `Cc1ccc(-c2noc(CCC(=O)N3CCN(c4cccc(C(F)(F)F)c4)CC3)n2)cc1`, the viability is 87.5% in assay [1]; 87.5% (inactive) in assay [3]; 71.2% (inactive) in assay [4]; 93.1% (inactive) in assay [5]; 96.8% in assay [6] (setting [9]); 93.1% in assay [6] (setting [10]). Moreover, the Her2 level in assay [2] was 91% (inactive). For the same compound, the differential viability (reversal) in assay [6] (H69AR cells + 2 uM doxorubicin) is -3.76% (inactive). Moreover, the inhibition in assay [7] is -3.95% (inactive); in assay [8], -2.67% (inactive).
For `Cc1cc(C)cc(NC(=O)C2CCCN(S(=O)(=O)c3cnc[nH]3)C2)c1` (stereo not given), the viability was 99% in assay [1]; 99% (inactive) in assay [3]; 92.5% (inactive) in assay [4]; 88.6% (inactive) in assay [5]; 90.1% in assay [6] (setting [9]); 88.6% in assay [6] (setting [10]). Besides, the Her2 level in assay [2] is 96% (inactive). Also, the differential viability (reversal) in assay [6] (H69AR cells + 2 uM doxorubicin) is -1.48% (inactive). Further, the values for the inhibition in assay [7] and in assay [8] were -4.27% (inactive) and 0.67% (inactive), respectively.
Consider `CCCCC(=O)NCCc1cc2ccc(OC)cc2[nH]c1=O`, for which the viability in assay [1] was 91.5%; in assay [3], 91.5% (inactive); in assay [4], 102% (inactive); in assay [5] it was 103% (inactive); in assay [6] (setting [9]), 95.4%; in assay [6] (setting [10]), 103%. In addition, the Her2 level in assay [2] was 85.5% (inactive). Further, the differential viability (reversal) in assay [6] (H69AR cells + 2 uM doxorubicin) was 7.54% (inactive). Also, the values for the inhibition in assay [7] and in assay [8] were -7.95% (inactive) and -3.33% (inactive), respectively.
As for `Cc1ccc(-c2noc(CCC(=O)NCCc3ccccc3Cl)n2)cc1`, the viability in assay [1] was 77.5%; in assay [3], 77.5% (inactive); in assay [4], 103% (inactive); in assay [5] it was 99.6% (inactive); in assay [6] (setting [9]), 87.7%; in assay [6] (setting [10]), 99.6%. For the same compound, in assay [2], the Her2 level is 90% (inactive). In assay [6] (H69AR cells + 2 uM doxorubicin), the differential viability (reversal) is 12% (inactive). Besides, the inhibition is -3.29% (inactive) in assay [7] and -5.17% (inactive) in assay [8].
For `CCCOc1ccc(N2C(=O)C3ON(c4ccccc4)C(c4ccc(O)c(OC)c4)C3C2=O)cc1` (stereo not given), the viability in assay [1] was 106%; in assay [3], 106% (inactive); in assay [4], 71.6% (inactive); in assay [5], 93.8% (inactive); in assay [6] (setting [9]), 83.3%; in assay [6] (setting [10]), 93.8%. Besides, the Her2 level in assay [2] is 100% (inactive). Moreover, the differential viability (reversal) in assay [6] (H69AR cells + 2 uM doxorubicin) is 10.6% (inactive). The inhibition in assay [7] was -3.03% (inactive); in assay [8], 3.55% (inactive).
`OCc1nc(CO)n(Cc2ccccc2)n1`: the viability in assay [1] is 85.5%; in assay [3], 85.5% (inactive); in assay [4], 88.7% (inactive); in assay [5] it was 102% (inactive); in assay [6] (setting [9]), 108%; in assay [6] (setting [10]), 102%. In addition, the Her2 level in assay [2] was 84% (inactive). Moreover, the differential viability (reversal) in assay [6] (H69AR cells + 2 uM doxorubicin) was -5.83% (inactive). The inhibition is -1.05% (inactive) in assay [7] and -0.48% (inactive) in assay [8].
For `CCOC(=O)c1c(C)oc2ccc(OCC(N)=O)cc12`, the viability in assay [1] was 120%; in assay [3] it was 120% (inactive); in assay [4], 72.3% (inactive); in assay [5], 97.1% (inactive); in assay [6] (setting [9]) it was 95.4%; in assay [6] (setting [10]), 97.1%. In assay [2], the Her2 level is 95% (inactive). Besides, the differential viability (reversal) in assay [6] (H69AR cells + 2 uM doxorubicin) was 1.68% (inactive). Further, the results for the inhibition in assay [7] and in assay [8] were -0.79% (inactive) and -5.4% (inactive), respectively.
